Shown are actives, neighbours in structure and some others; about 5.7% of the full set was active somewhere.
T cruzi inh: T. cruzi replication inhibition | inhibition, % (no concentration beside the values) | hit rate 1.4% among 300,000 | T. cruzi beta-gal in NIH3T3, luminescence, 90 h;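 active = mean inhibition across valid replicates above about 55%, limit read from the data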;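 also: signal also drops with host cell toxicity which is not excluded here; higher percent means less beta-gal luminescence so fewer parasites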
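Material: NIH/3T3 host cells with β-galactosidase reporter T. cruzi; Input: 5,000 host fibroblasts per well; Medium: DMEM, 2% fetal bovine serum; Compound: 50 nL DMSO compound solution per well; Schedule: 3 h host attachment, then at least 90 h co-culture; Detection: luminescent β-galactosidase signal after 60 min lysis.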
Calb FLC: affects C. albicans growth with fluconazole; hit rate 0.57% among 300,000; AID 1979; C. albicans CaCi-2 + fluconazole, Alamar Blue growth, 48 h; growth inhibition, % (no concentration beside the values);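 active = growth inhibition above about 58% in most replicates, limit read from the data, passing the limit was not always enough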;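 also: all wells also contain fluconazole at 8 µg/ml as a sub-toxic cotreatment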
Beta cell apopt: blocks beta cell apoptosis; hit rate 0.8% among 300,000; INS-1E cytokine-induced death, ATP luminescence, 48 h; percent of positive-control rescue, neutral wells zero; protection from apoptosis, % (no concentration beside the values);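 active = Every replicate reaches about 75%, or at least half do and their mean reaches it too, limit read from the data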;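 also: higher means more ATP so stronger rescue from cytokine killing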
Mdm2 MdmX PPI: inhibitors of human Mdm2/MdmX interaction. inhibition, % at 8 µM. hit rate 3% among 330,000. AID 485346. SaOS-2 split-luciferase Mdm2/MdmX complementation, luminescence. O15151+Q00987;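 active = inhibition of at least 50% at 8 µM in the primary screen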
SKKanGAS inh: inhibitors of SKKanGAS S. pyogenes growth in kanamycin (SK-promoter or general growth effect); BacTiter-Glo, 6 h; inhibition, % at 7.5 µM; hit rate 1.3% among 300,000; AID 1662;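 active = mean replicate score, as percent of positive control median, at least 50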;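 also: strain carries kanamycin resistance gene driven by streptokinase promoter and grows in 40 µg/ml kanamycin; loss of luminescence reflects streptokinase promoter inhibition or plain growth inhibition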
CSC inhib: cancer stem cell inhibition | cancer stem cell-like cells viability, luminescence | AID 2717 | hit rate 1.1% among 300,000 | inhibition, % at 7.5 µM; in the data active = inhibition above about 75%; tested in HMLE shEcad cells
Numbers stand for hits; - = inactive; ? = inconclusive; . = no result given; + = active, no number; ! = a repeat was not active.

SMILES	T cruzi inh	Calb FLC	Beta cell apopt	Mdm2 MdmX PPI	SKKanGAS inh	CSC inhib
CC(C)CCNC(=O)C1CCC(CNS(=O)(=O)c2cccc3nsnc23)CC1 (stereo unspecified)	55.7	-	-	-	-	-
CCC(CC)NC(=O)Nc1cccc(C)c1C	-	-	-	-	-	-
C[C@H]1COc2c(C3(N)CC3)c(F)cc3c(=O)c(C(=O)O)cn1c23	-	.	-	.	66	-
Cc1cc(C(=O)COC(=O)Cc2n[nH]c(=O)c3ccccc23)c(C)n1-c1ccc2c(c1)OCCO2	69	-	-	-	-	-
CCCc1cc(=O)n(-c2nc3ccccc3s2)[nH]1	-	-	-	-	-	140.1
COc1ccc(CNC(=O)CN(Cc2ccc(Cl)cc2)S(=O)(=O)c2ccccc2)cc1	-	-	-	-	-	-
Cc1cc(/C=C2\C(=N)N3N=C(S(C)(=O)=O)SC3=NC2=O)c(C)n1Cc1ccccc1	-	-	-	-	54	.
O=c1[nH]ncc(N/N=C\c2cccnc2)c1Cl	-	-	-	-	-	-
COc1ccc(-n2cc(-c3ccc(Br)cc3)[nH]c2=S)cc1	-	-	-	-	-	-
Cc1ccc(C2C(C(=O)c3cc4ccccc4o3)=C(O)C(=O)N2c2cc(C)on2)cc1 (stereo unspecified)	-	-	-	-	59	-
C=C(C)CNC(=S)N/N=C1\CCCCc2ccccc21	-	93	-	-	-	-
NS(=O)(=O)c1ccc(N/N=C2/CCCCC2C2CCCCC2)c([N+](=O)[O-])c1 (stereo unspecified)	-	-	76	-	77	+
CC(=O)/C(=N/Nc1ccc(Br)cc1)N1CCCc2ccccc21	-	-	-	-	51.5	-
O=C1CN(C(=O)Cn2ncc(Cl)c(Cl)c2=O)c2ccccc2N1	74.7	-	.	.	-	.
Cc1cnn(-c2nc(-c3ccccc3)cc(-c3ccccc3)n2)c1	-	-	.	-	75.5	.
CCC1CN(C)C2Cc3c([nH]c4ccccc34)C(=O)CC1C2C(=O)OC (stereo unspecified)	-	-	.	-	-	-
O=C(CN1C(=O)NC(c2ccccc2)(c2ccccc2)C1=O)NCc1cccs1	.	.	.	-	.	.
Cc1cc(C)c(S(=O)(=O)N2CCN(c3ccc([N+](=O)[O-])c(-n4nc(C)cc4C)c3)CC2)c(C)c1	60.8	-	-	-	-	-
Cc1cc(/C=C2/NC(=O)N(Cc3ccccc3F)C2=O)c(C)n1C(C)C	56.6	-	-	-	-	-
Cn1c(=O)n(CC(=O)NCC2CCCO2)c(=O)c2c3c(sc21)COC(C)(C)C3 (stereo unspecified)	-	-	-	-	-	-
O=C(O)c1ccccc1C(=O)Nc1ccccc1	-	-	.	-	-	-
C[C@H](O)Cc1cn(-c2cc3cc(C#Cc4ccsc4)ccc3oc2=O)nn1	.	.	-	-	.	-
Cc1cccc(Nc2nc(-c3ccc4c(c3)OCCO4)cs2)c1	-	-	-	-	-	-
COCCS(=O)(=O)N(Cc1ccc(Br)cc1)[C@@H](C)C(=O)OC	.	.	.	-	.	.
CCN1C(=O)[C@H]2[C@@H](c3ccc(-c4ccc5c(c4)OCO5)cc3)N[C@@](Cc3ccccc3)(C(=O)OC)[C@H]2C1=O	.	.	-	-	.	.
SMILES	T cruzi inh	Calb FLC	Beta cell apopt	Mdm2 MdmX PPI	SKKanGAS inh	CSC inhib
CCc1ccc(-n2cc(-c3ccc(F)cc3)[n+]3c2SCCC3)cc1	56.3	-	109.7	-	-	-
COc1ccc(NC(=O)c2cn(-c3ccccc3)nc2-c2ccncc2)cc1	-	-	-	-	-	-
CCOC(=O)C1=C(N)Oc2cc(O)ccc2C1c1ccc([N+](=O)[O-])cc1 (stereo unspecified)	57	-	-	-	-	-
CCOc1ccc(S(=O)(=O)Nc2cc(S(=O)(=O)N3CCOCC3)ccc2OC)cc1	.	.	-	-	.	-
COc1ccccc1N1CCN(C(=O)C(=O)c2c[nH]c3ccccc23)CC1	-	-	-	-	-	-
Cc1ccc(NC(=O)c2cnccn2)cc1S(=O)(=O)N1CCCCCC1	.	.	-	-	.	-
CN1CCN(/N=C/c2ccc(-c3ccccc3)cc2)CC1	-	-	-	-	-	-
O=[N+]([O-])c1ccc(S(=O)(=O)NCC(c2cccnc2)N2CCc3ccccc32)cc1 (stereo unspecified)	70	-	.	-	-	-
Clc1ccc2c(N/N=C/c3cccnc3)ccnc2c1	65	-	-	-	-	-
N#Cc1ccc(CN2CCN(C(=O)c3cc(C4CC4)nn3-c3ccccc3)CC2)cc1	.	.	-	-	.	-
N#CCC(=O)Nc1ccc(C(=O)OCC(=O)NC2CCCc3ccccc32)cc1 (stereo unspecified)	.	.	-	-	.	-
C/C(N)=C(/C#N)C(=O)COC(=O)c1cc(-c2cccc3ccccc23)nc2ccccc12	-	?	-	-	62	-
O=C(NCCCc1ccccc1)c1ccc(-n2cncn2)c([N+](=O)[O-])c1	-	-	-	-	-	-
O=C(Nc1ccc(-c2nc3ccccc3o2)cc1)c1ccc(N2CCOCC2)c([N+](=O)[O-])c1	57.1	-	98.6	-	-	-
Cc1cc([N+](=O)[O-])cc(/C=N/n2c(C)nc3ccccc3c2=O)c1O	-	-	-	-	72	-
CCOc1ccc(CN2CCN(Cc3cc4ccccc4[nH]3)CC2CCO)cc1 (stereo unspecified)	59.9	-	.	.	-	.
O=C(CCSc1ccc(Cl)c(Cl)c1)NC12CC3CC(CC(C3)C1)C2	-	-	-	-	65.4	-
CC(C)COc1cccc(C(=O)N(CC(=O)Nc2ccccc2C(F)(F)F)Cc2ccco2)c1	.	.	-	-	.	.
O=C(COC(=O)CCC1CCCC1)Nc1ccccc1Sc1ccccc1	-	-	-	-	80	-
CS(=O)(=O)c1ccc2nc(NC(=O)c3ccccc3)sc2c1	-	-	-	-	-	-
CCN(CC)CCC(c1ccc(N(C)C)cc1)c1c(OC)cc(OC)c2ccc(=O)oc12 (stereo unspecified)	-	-	-	-	-	-
Cc1cccc(OCC(=O)Nc2ccc(C(=O)Nc3ccccc3C(=O)O)cc2)c1C	-	-	-	-	57.7	-
CCCOc1cccc(-c2nnc(NC(=O)c3ccco3)s2)c1	-	88.3	-	-	-	-
O=C(N/N=C/c1ccc(COc2ccc(Br)cc2)o1)c1ccc2c(c1)OCO2	-	-	.	-	-	.
COc1ccc(-c2cccc([C@H]3[C@@H]4C=CCC[C@@]4(C)C(=O)N3Cc3ccccc3)c2)cc1	-	-	-	-	-	82
SMILES	T cruzi inh	Calb FLC	Beta cell apopt	Mdm2 MdmX PPI	SKKanGAS inh	CSC inhib
COc1ccc2[nH]c(C(=O)N3CCCN(Cc4ccc(F)cc4)CC3)cc2c1	60.4	-	-	-	-	-
Cc1cccc(NC(=S)NNc2ncc(C(F)(F)F)cc2Cl)c1	-	?	-	-	-	-
Fc1ccc(N/N=C/c2cccnc2)c(F)c1	-	112	-	-	-	-
C[C@@]12CCC=C[C@H]1[C@H](c1ccc(F)c(/C=C/c3ccccc3)c1)N(Cc1ccccc1)C2=O	-	-	-	-	-	94
Cc1cccnc1NC(=O)/C=C/c1ccc2c(c1)OCO2	-	-	-	-	-	-
CCN(C(=O)COC(=O)c1n[nH]c2ccccc12)c1ccccc1	.	.	-	-	.	-
CC(C)Cc1nnc(NC(=O)c2cccc(S(=O)(=O)N3CCOCC3)c2)s1	.	.	-	-	.	-
